{"data": "Measurements pooled from the literature", "note": "Lines come from different studies, so protocols differ."}
{"Structure (SMILES)": "O=C(O)c1cn(Cc2ccc(F)cc2)c2ccccc12", "tested on": "UDP-glucuronosyltransferase 1A10 (UGT1A10, Homo sapiens, UniProt Q9HAW8)", "assay": "enzyme activity, substrate", "quantity": "Km", "result": "38 µM"}
{"Structure (SMILES)": "N=c1c2c(-c3ccccc3)c(-c3ccccc3)n(Cc3ccccc3)c2ncn1[C@H]1CC[C@H](O)CC1", "system": "male cynomolgus monkey, plasma", "setting": "intravenous, 0.5 mg/kg, single dose", "quantity": "clearance", "result": "0.6 mL/min/kg"}
{"Structure (SMILES)": "O=[N+]([O-])c1ccc(Oc2cccc3cccnc23)c([N+](=O)[O-])c1", "tested on": "WI-38", "assay": "cell growth or viability, MTT", "setting": "48 h", "quantity": "CC50", "result": "243 µM"}
{"Structure (SMILES)": "Cc1cc(C)nc(Nc2ncc(C(=O)NCCc3c(C)[nH]c4ccccc34)cn2)c1", "assay": "metabolic stability", "system": "dog, liver microsomes", "setting": "1 µM", "quantity": "half-life", "result": "10 min"}
{"Structure (SMILES)": "O=C1Nc2c(C(F)(F)F)cccc2[C@@]1(c1ccc(O)cc1)c1ccc(OC(F)(F)F)cc1", "assay": "general toxicity", "system": "Sprague-Dawley rat", "setting": "intravenous", "quantity": "MTD", "result": "10 to 20 mg/kg"}
{"Structure (SMILES)": "O=C1N=C(N2CCCCN2)S/C1=C\\c1ccc(F)cc1OC(=O)N1CCCC1", "assay": "general toxicity", "system": "Sprague-Dawley rat", "setting": "oral, multiple doses", "quantity": "NOAEL", "result": "2000 mg/kg/day"}
{"Structure (SMILES)": "Cc1cc(NC2CCN(C(=O)OC3CCN(C(=O)/C=C/CN(C)C)C3)CC2)n2ncc(C(C)C)c2n1 (stereo not shown)", "assay": "general toxicity", "system": "rat", "setting": "oral, multiple doses, once daily", "quantity": "MTD", "result": "6 mg/kg"}
{"Structure (SMILES)": "Cc1nc2ccccc2n(-c2ccc([N+](=O)[O-])cc2[N+](=O)[O-])c1=O", "tested on": "WI-38", "assay": "cell growth or viability, MTT", "setting": "48 h", "quantity": "CC50", "result": "61.2 µM"}
{"Structure (SMILES)": "COc1c2ccoc2cc2oc(=O)ccc12", "tested on": "WI-38", "assay": "cell growth or viability, WST-1", "setting": "48 h", "quantity": "IC50", "result": "86.3 µM"}
{"Structure (SMILES)": "C#C[C@]1(CO)O[C@@H](n2cnc3c(N)nc(F)nc32)C[C@@H]1O", "assay": "general toxicity", "system": "rat", "setting": "oral, multiple doses", "quantity": "NOAEL", "result": "≥ 50 mg/kg/day"}
{"Structure (SMILES)": "CCC[C@@](N)(CO)CCc1ccc(OCCCCCC(C)C)cc1", "system": "dog, plasma", "setting": "intravenous, 0.25 mg/kg", "quantity": "C0", "result": "36 nM"}
{"Structure (SMILES)": "O=c1c(O[C@@H]2O[C@H](CO)[C@@H](O)[C@H](O)[C@H]2O)c(-c2ccc(O)cc2)oc2cc(O)cc(O)c12", "tested on": "WI-38", "assay": "cell growth or viability, WST-1", "quantity": "IC50", "result": "113 µM"}
{"Structure (SMILES)": "O=C(Nc1ncc([N+](=O)[O-])s1)c1ccccc1O", "tested on": "RPE", "assay": "cell growth or viability", "setting": "48 h", "quantity": "CC50", "result": "≥ 30 µM"}
